Assay results published in ChEMBL document CHEMBL1123194, “Isozyme-specific enzyme inhibitors. 11. L-homocysteine-ATP S-C5' covalent adducts as inhibitors of rat methionine adenosyltransferases” (J Med Chem, 1986).
“And” between values parts separate entries of the source, which are not always exact repeats. Equal entries are not always repeated.

Assays:
[1] = molecular target: T1, S-adenosylmethionine synthetase (MAT 1 and MAT 2) (Rattus norvegicus, UniProt P13444+P18298); assay: Inhibition constant was evaluated on novikoff hepatoma (MAT-T) form of rat methionine adenosyltransferase, when ATP was the variable substrate (60 uM); assay type: protein assay; details: in the assay text read “120 uM” for “60 uM”
Summary of the method: (§1)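 Rat MAT-2 and MAT-T, partially purified as described in earlier work. Assayed at 37 °C for 10 min in duplicate in 150 mM KCl, 15 mM MgCl2, 5 mM dithiothreitol, 50 mM Tris-HCl, pH 8.2, with L-[methyl-14C]methionine and MgATP. Six to eight levels of the variable substrate (0.5-4.0 × KM), two inhibitor levels plus no-inhibitor controls. Product captured on phosphocellulose disks and counted by scintillation. Blanks lacked ATP.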

[2] = molecular target: S-adenosylmethionine synthase isoform type-2 (Rattus norvegicus, UniProt P18298); assay: Inhibition constant was evaluated with kidney Methionine adenosyltransferase II form of rat methionine adenosyltransferase, when ATP was the variable substrate (60 uM); summary of the method: as §1
[3] = molecular target: T1, S-adenosylmethionine synthetase (MAT 1 and MAT 2); assay: Inhibition constant was evaluated with kidney (MAT-2) form of rat methionine adenosyltransferase, when methionine was the variable substrate (2 mM); assay type: protein assay; summary of the method: as §1
[4] = Michaelis constant (KM) was evaluated; assay type: ADME
[5] = molecular target: T1, S-adenosylmethionine synthetase (MAT 1 and MAT 2); assay: Inhibition constant was evaluated on novikoff hepatoma (MAT-T) form of rat methionine adenosyltransferase, when methionine was the variable substrate (2 mM); assay type: protein assay; summary of the method: as §1

S-adenosylmethionine synthase isoform type-2, sequence (P18298 whole entry, canonical isoform): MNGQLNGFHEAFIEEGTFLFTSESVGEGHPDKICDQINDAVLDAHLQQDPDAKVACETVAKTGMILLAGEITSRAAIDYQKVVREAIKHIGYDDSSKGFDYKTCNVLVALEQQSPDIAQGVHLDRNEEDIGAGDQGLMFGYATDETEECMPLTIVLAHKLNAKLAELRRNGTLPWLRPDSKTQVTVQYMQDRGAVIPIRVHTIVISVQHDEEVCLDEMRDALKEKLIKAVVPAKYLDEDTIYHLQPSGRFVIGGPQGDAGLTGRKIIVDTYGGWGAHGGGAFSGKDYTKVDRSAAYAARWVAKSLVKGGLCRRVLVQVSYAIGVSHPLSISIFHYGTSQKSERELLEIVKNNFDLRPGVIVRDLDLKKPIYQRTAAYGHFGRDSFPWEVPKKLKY

Ki [1] [µM] | Ki [2] [µM] | Ki [3] [µM] | Km [4] | Ki [5] [µM] | SMILES
32 | 39 | 62 | – | – | Nc1ncnc2c1ncn2[C@@H]1O[C@H](C(CP(=O)(O)OP(=O)(O)OP(=O)(O)O)SCCC(N)C(=O)O)[C@@H](O)[C@H]1O (single isomer, unassigned; epimer 1)
– | – | – | 75 µM and 310 µM | – | Nc1ncnc2c1ncn2C1OC(CCP(=O)(O)OP(=O)(O)OP(=O)(O)O)[C@@H](O)[C@H]1O (stereo not given in full)
148 | 180 | 200 | – | – | Nc1ncnc2c1ncn2[C@@H]1O[C@H](C(CP(=O)(O)OP(=O)(O)OP(=O)(O)O)SCCC(N)C(=O)O)[C@@H](O)[C@H]1O (single isomer, unassigned; epimer 2)

Further lines, the compound ahead of its results:

SMILES | Ki [1] [µM] | Ki [2] [µM] | Ki [3] [µM] | Km [4] | Ki [5] [µM]
CSCC[C@H](N)C(=O)O [METHIONINE] | – | – | – | 5 µM and 15 µM | –
Nc1ncnc2c1ncn2[C@@H]1O[C@H](C(CP(=O)(O)OP(=O)(O)NP(=O)(O)O)SCCC(N)C(=O)O)[C@@H](O)[C@H]1O (stereo not given in full) | 11 | 16 | 26 | – | 38
Nc1ncnc2c1ncn2[C@@H]1O[C@H](COP(=O)(O)OP(=O)(O)OP(=O)(O)O)[C@@H](O)[C@H]1O | – | – | – | 140 µM | –
Nc1ncnc2c1ncn2[C@@H]1O[C@H](C(CP(=O)(O)OP(=O)(O)OP(=O)(O)O)[S+]([O-])CCC(N)C(=O)O)[C@@H](O)[C@H]1O (stereo not given in full) | 81 | 140 | – | – | –
